Measured values from ChEMBL document CHEMBL1139927, “A new class of nifuroxazide analogues: synthesis of 5-nitrothiophene derivatives with antimicrobial activity against multidrug-resistant Staphylococcus aureus” (2007).
Values after ≈ are worked out from the molar mass of the structure shown.

Assays:
Format in all cases: functional
Staphylococcus aureus [1] = experiment: Antimicrobial activity against multidrug-resistant Staphylococcus aureus 3SP/R33 […] after 24 hrs; conditions: 3SP/R33, 24 h
Procedure, shortened: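 MBC: 10 µL was taken from each tube that stayed clear in the broth dilution MIC test. Each aliquot was spread over the whole surface of a Müller–Hinton agar plate, and plates were incubated at 35 °C for 24 h to read bactericidal concentration.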

Staphylococcus aureus [2] = experiment: Antimicrobial activity against Staphylococcus aureus ATCC 25923 after 18 hrs by serial dilution test; conditions: ATCC 25923, 18 h
Procedure, shortened: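 Twofold broth macro-dilution in Tryptic Soy Broth. Inoculum taken from fresh 18 h, 35 °C cultures on plate count agar and adjusted to McFarland no. 1. Compounds prepared as DMSO stocks and diluted in TSB, with ethanol as co-solvent and 2–5% DMSO in the assay. Tubes incubated at 35 °C for 18 h and read visually. MIC is the lowest concentration giving complete growth inhibition; run in quadruplicate.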

Staphylococcus aureus [3] = experiment: Antimicrobial activity against multidrug-resistant Staphylococcus aureus 3SP/R33 after 18 hrs by serial dilution test; conditions: 3SP/R33, 18 h
Procedure, shortened: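 Broth twofold macro-dilution in Tryptic Soy Broth. Inoculum came from fresh cultures grown on plate count agar for 18 h at 35 °C and was adjusted to McFarland no. 1. Compound stocks were made in DMSO (2–5% in assay), with ethanol as co-solvent, and diluted in TSB. Tubes were incubated at 35 °C for 18 h. MIC = lowest concentration giving no visible growth; run in quadruplicate.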

| SMILES | MBC (Staphylococcus aureus [1]) [µg/mL] | MIC (Staphylococcus aureus [2]) [µM] | MIC (Staphylococcus aureus [3]) [µg/mL] |
| --- | --- | --- | --- |
| CCCCNc1ccc(C(=O)N/N=C/c2ccc([N+](=O)[O-])s2)cc1 | > 49.8 | ≤ 22.4 | 6.22 (≈ 18 µM) |
| O=C(N/N=C/c1ccc([N+](=O)[O-])s1)c1ccccc1 | ≥ 125 | ≤ 16.7 | 3.9 (≈ 14.2 µM) |
| O=C(N/N=C/c1ccc([N+](=O)[O-])s1)c1ccc(Cl)cc1 | 2.18 (≈ 7.04 µM) | ≤ 5.52 | 1.09 (≈ 3.52 µM) |
| CCCCc1ccc(C(=O)N/N=C/c2ccc([N+](=O)[O-])s2)cc1 | > 50.8 | ≤ 40.7 | 12.7 (≈ 38.3 µM) |
| CCc1ccc(C(=O)N/N=C/c2ccc([N+](=O)[O-])s2)cc1 | > 92.8 | ≤ 22.2 | 5.8 (≈ 19.1 µM) |
| O=C(N/N=C/c1ccc([N+](=O)[O-])s1)c1ccc(Br)cc1 | 0.63 (≈ 1.78 µM) | ≤ 2.12 | 0.63 (≈ 1.78 µM) |
| CCCOc1ccc(C(=O)N/N=C/c2ccc([N+](=O)[O-])s2)cc1 |  | ≤ 24.3 |  |
| CC(=O)c1ccc(C(=O)N/N=C/c2ccc([N+](=O)[O-])s2)cc1 | 0.22 (≈ 0.693 µM) | ≤ 0.44 | 0.11 (≈ 0.347 µM) |
| O=C(N/N=C/c1ccc([N+](=O)[O-])s1)c1ccc(Cl)c(Cl)c1 | 0.63 (≈ 1.83 µM) | ≤ 2.21 | 0.63 (≈ 1.83 µM) |
| O=C(N/N=C/c1ccc([N+](=O)[O-])s1)c1ccc(I)cc1 | > 88.8 | ≤ 14 | 5.55 (≈ 13.8 µM) |
| CC(C)c1ccc(C(=O)N/N=C/c2ccc([N+](=O)[O-])s2)cc1 | > 40.2 | ≤ 28.6 | 5.02 (≈ 15.8 µM) |
| C=Cc1ccc(C(=O)N/N=C/c2ccc([N+](=O)[O-])s2)cc1 | > 54 | ≤ 15.7 | 3.38 (≈ 11.2 µM) |
| CCCc1ccc(C(=O)N/N=C/c2ccc([N+](=O)[O-])s2)cc1 | > 29 | ≤ 36.5 | 7.25 (≈ 22.8 µM) |
| CCCCOc1ccc(C(=O)N/N=C/c2ccc([N+](=O)[O-])s2)cc1 | > 41.2 | ≤ 35.4 | 10.3 (≈ 29.7 µM) |
